Test results from paper PMC5532717 (ACS Central Science, 2017).

Legend:
Type in all cases: biochemical
human β-glucosidase GBA1 = molecular target: T1, human β-glucosidase GBA1 (Homo sapiens, UniProt P04062, R534H); test: In vitro apparent IC50, recombinant GBA1
T1 sequence (P04062 40-536 R534H): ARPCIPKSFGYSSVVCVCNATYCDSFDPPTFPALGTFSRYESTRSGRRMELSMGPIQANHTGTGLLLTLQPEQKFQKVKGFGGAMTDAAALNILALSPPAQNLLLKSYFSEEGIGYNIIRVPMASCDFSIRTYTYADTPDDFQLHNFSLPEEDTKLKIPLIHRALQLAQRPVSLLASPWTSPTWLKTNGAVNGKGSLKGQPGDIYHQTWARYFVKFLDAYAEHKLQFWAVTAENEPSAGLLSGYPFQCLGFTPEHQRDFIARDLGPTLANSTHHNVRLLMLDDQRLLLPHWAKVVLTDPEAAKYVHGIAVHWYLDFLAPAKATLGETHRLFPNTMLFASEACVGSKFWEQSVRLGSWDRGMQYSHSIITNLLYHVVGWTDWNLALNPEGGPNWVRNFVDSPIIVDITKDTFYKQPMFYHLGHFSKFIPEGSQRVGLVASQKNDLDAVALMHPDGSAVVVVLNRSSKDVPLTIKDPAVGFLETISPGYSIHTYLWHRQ
Summary of the method: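 Recombinant human GBA1 (Cerezyme) preincubated with a range of test compound concentrations for 30 min at 37 °C, then added to 4-MU-Glc substrate mixture to measure residual activity. Reaction quenched with 1 M NaOH–glycine (pH 10.3); 4-MU fluorescence read at λEX 366 / λEM 445 nm. Apparent IC50 is the mean of three technical replicates.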

GBA2 = molecular target: T2, GBA2 (Homo sapiens, UniProt Q9HCG7); test: Competitive ABPP against β-glucosidase probe 14, GBA2+ HEK293T lysate; details: 5 from 30 to 0 μM, 1 h at 37 °C, pH 5.8
T2 sequence (Q9HCG7 1-927): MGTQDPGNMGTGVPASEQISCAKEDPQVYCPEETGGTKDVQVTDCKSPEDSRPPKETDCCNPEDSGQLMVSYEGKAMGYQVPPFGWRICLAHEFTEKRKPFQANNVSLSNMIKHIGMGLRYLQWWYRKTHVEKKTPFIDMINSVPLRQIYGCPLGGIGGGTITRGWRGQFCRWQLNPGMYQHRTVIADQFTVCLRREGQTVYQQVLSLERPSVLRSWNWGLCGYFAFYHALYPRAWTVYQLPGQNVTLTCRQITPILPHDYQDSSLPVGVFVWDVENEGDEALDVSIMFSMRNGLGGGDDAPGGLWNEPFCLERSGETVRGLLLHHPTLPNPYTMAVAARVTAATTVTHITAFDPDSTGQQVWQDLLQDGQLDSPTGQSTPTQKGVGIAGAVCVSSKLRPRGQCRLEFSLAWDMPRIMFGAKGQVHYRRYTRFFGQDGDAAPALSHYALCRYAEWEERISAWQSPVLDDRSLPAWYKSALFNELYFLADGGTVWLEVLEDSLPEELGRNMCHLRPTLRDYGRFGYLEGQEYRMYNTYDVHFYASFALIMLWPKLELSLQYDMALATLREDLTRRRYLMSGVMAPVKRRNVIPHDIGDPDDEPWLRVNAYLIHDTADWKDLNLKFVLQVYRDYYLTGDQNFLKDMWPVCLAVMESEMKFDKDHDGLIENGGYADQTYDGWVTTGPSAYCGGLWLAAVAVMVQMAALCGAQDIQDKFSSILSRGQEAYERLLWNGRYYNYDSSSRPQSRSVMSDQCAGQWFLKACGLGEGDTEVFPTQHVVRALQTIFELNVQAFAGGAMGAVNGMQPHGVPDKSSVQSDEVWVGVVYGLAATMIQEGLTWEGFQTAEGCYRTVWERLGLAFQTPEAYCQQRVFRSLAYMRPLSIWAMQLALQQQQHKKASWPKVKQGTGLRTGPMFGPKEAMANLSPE

sucrase-isomaltase (SIS) = sucrase-isomaltase (SIS) (Mus musculus, UniProt B5THE3); test: Competitive ABPP against probe 13 in mouse gastrointestinal lysate; details: mouse intestine lysate, 1 h at 37 °C
sucrase-isomaltase (SIS), sequence (B5THE3 1-1818): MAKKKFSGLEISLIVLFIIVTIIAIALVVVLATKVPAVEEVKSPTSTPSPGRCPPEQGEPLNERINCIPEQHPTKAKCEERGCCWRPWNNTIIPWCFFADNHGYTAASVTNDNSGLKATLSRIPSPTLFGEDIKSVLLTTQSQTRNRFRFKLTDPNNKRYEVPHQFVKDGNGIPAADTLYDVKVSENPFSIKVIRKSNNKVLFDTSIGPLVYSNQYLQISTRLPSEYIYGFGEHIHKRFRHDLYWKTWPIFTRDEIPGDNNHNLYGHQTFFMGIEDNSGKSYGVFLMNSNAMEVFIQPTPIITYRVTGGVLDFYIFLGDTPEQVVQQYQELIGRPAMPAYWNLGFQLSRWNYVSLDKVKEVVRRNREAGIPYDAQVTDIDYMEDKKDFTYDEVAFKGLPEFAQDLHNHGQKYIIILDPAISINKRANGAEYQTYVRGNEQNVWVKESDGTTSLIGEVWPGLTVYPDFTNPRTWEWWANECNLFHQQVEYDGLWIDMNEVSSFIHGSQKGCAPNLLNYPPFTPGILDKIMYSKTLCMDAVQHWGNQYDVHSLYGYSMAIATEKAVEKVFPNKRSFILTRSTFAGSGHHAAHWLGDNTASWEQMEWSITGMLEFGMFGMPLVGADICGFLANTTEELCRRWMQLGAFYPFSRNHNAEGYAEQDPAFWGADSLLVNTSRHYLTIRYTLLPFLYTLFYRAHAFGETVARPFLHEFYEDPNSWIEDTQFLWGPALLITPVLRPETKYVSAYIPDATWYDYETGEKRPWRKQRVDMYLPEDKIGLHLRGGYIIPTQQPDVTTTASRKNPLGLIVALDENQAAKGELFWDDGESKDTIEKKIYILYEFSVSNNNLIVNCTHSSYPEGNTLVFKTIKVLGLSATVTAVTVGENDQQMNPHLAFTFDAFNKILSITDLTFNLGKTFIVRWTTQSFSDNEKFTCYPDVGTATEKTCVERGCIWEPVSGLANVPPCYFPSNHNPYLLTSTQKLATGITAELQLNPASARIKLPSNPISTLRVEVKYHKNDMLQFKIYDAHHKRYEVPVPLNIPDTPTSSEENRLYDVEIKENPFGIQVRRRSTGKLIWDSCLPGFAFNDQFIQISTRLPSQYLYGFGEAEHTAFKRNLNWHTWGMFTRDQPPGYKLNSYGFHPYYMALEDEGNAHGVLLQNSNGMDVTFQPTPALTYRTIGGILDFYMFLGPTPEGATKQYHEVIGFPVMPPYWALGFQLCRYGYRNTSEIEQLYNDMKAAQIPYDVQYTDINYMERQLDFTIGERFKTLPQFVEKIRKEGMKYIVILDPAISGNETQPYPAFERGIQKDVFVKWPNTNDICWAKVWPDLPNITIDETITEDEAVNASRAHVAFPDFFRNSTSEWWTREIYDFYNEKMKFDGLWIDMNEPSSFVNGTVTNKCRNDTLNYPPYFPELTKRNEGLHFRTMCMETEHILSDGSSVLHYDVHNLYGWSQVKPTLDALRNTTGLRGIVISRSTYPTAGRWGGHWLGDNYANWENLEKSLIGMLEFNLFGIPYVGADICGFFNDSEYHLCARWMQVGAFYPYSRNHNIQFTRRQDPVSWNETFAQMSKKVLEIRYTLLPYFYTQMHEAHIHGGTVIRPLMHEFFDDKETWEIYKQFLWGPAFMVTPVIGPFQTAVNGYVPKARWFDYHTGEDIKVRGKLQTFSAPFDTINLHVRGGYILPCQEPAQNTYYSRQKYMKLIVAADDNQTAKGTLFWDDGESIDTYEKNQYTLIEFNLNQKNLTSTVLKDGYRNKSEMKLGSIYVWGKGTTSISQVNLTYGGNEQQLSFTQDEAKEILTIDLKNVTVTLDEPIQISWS
Summary of the method: (§1)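 Mixed mouse duodenum, jejunum and ileum homogenates were made in 25 mM potassium phosphate pH 6.5 with protease inhibitors (40 μg protein). Held 5 min on ice in McIlvaine buffer pH 4 or 7. Incubated 1 h at 37 °C with test compound (final 150 to 0.005 μM, plus 0), then probe 13 for 30 min at 37 °C. Boiled in Laemmli buffer, 10% SDS–PAGE, Cy5 fluorescence scan.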

[1] = molecular target: T3, lactase-phlorizin hydrolase (LPH) (Mus musculus, UniProt F8VPT3); test: as above; details: mouse intestine lysate, 1 h at 37 °C
T3 sequence (F8VPT3 869-1931 limits assumed): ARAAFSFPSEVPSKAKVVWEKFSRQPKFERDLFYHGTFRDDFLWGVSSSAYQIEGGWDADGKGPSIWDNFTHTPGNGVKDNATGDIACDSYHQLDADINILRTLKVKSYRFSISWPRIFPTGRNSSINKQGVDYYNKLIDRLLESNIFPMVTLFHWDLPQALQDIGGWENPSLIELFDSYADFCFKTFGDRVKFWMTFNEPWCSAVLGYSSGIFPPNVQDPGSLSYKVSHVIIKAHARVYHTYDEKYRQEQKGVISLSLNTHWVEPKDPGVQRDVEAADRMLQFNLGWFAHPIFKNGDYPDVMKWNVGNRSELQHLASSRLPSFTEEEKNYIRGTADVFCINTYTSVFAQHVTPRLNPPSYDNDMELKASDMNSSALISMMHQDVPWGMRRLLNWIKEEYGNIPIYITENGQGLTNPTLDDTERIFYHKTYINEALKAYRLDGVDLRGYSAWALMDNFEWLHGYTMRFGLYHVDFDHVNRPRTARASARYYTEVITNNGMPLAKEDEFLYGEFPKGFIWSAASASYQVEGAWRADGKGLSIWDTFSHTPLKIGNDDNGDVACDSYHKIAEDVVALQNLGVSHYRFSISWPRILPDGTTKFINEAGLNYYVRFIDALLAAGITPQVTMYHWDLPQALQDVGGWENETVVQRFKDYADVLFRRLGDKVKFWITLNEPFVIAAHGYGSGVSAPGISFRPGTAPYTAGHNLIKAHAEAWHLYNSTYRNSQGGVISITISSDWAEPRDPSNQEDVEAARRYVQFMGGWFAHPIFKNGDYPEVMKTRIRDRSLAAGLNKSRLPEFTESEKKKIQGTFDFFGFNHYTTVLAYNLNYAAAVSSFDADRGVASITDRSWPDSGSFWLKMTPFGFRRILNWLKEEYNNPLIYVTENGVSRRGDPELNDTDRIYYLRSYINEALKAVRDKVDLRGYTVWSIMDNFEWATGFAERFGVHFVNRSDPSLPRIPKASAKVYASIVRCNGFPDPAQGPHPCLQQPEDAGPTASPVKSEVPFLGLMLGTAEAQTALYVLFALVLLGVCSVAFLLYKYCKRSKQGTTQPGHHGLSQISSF
Summary of the method: as §1

In the case of `O=S1(=O)O[C@@H]2[C@H](O)[C@@H](O)[C@H](O)[C@@H](CO)[C@@H]2O1` [Compound 5, 1,6-epi-cyclophellitol cyclosulfate], the IC50 (human β-glucosidase GBA1) is reported as over 100 µM, the “inhibition of probe 14 labeling of GBA2” value (GBA2) is reported as “no inhibition” and the “inhibition of probe 13 labeling of SIS” value (sucrase-isomaltase (SIS)) is reported as “inhibited”. The “competition of off-target probe 13 labeling of LPH” value [1] was “not outcompeted”.
